SENP8 block-1 – SENP8 protease inhibition; inhibition, % at 10 µM; 1.2% of 330,000 active; purified SENP8, Z-RLRGG-aminoluciferin cleavage, luminescence; in the data active = inhibition above about 50%
SENP6 block – blocks the human protease SENP6; 1.8% of 330,000 active; inhibition, % at 10 µM; Q9GZR1; Recombinant SENP6 catalytic domain, aminoluciferin luminescence;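 active = inhibition above about 50% at the single tested dose, limit read from the data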
SENP7 block – inhibitors of human SENP7 protease; Q9BQF6; recombinant SENP7, Z-RLRGG-aminoluciferin luminescence, 40 min; inhibition, % at 5 µM; 1.5% of 330,000 active; AID 434973;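 active = inhibition above about 50% at the single test dose, limit read from the data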
Target sequence (Q9BQF6 706-1050 limits assumed): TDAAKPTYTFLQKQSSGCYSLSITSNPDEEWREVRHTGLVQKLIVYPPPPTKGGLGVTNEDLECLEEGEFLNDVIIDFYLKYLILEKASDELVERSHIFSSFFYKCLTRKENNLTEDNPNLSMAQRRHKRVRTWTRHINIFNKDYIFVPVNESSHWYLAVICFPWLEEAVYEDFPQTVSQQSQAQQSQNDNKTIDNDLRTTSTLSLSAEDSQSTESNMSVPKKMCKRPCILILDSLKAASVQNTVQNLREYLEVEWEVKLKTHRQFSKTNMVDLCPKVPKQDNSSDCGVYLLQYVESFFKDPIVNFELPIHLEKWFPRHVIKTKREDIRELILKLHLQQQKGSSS
SENP8 block-2 – inhibitors of human SENP8 protease; Q96LD8; recombinant SENP8, Nedd8 substrate fluorescence; inhibition, % at 20 µM; 0.64% of 360,000 active; in the data active = inhibition mostly above about 40%, no sharp cut-off; inactive = mostly below about 27%
SENP1 FRET inh – SENP1 (human) catalytic domain inhibition. recombinant SENP1 catalytic domain, CyPet-SUMO1-YPet FRET cleavage. inhibition, % at 10 µM. 0.21% of 360,000 active;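 active = inhibition at least 30% at 10 µM, raw YFP signal under a set limit, fluorescence ratio 0.5 to 1.5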
Target sequence (Q9P0U3 419-644 limits assumed): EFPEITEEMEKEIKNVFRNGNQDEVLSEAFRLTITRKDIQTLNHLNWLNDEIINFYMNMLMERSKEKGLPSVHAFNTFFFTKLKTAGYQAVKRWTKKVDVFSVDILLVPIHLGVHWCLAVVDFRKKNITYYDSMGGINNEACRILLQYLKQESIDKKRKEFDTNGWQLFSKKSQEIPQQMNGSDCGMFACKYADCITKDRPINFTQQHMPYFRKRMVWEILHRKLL
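System: Recombinant human SENP1 catalytic domain, His6-tagged | Incubation: Enzyme reaction for 50 min at room temperature, dark | Medium: Tris pH 8 with BME, BSA, NP40 and catalase | Also added: 25 nM SUMO1 FRET substrate | Compound: 10 µM single point, 0.5% DMSO | Measured by: FRET fluorescence in CFP and YFP emission channels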
SENP1 conf – SENP1 (human) inhibition, single concentration confirmation; 34% of 520 active; inhibition, % at 10 µM; shares compounds with SENP1 FRET inh; AID 651678; recombinant SENP1, CyPet-SUMO1-YPet FRET cleavage; in the data active = inhibition mostly above about 35%, no sharp cut-off; inactive = mostly below about 32%
SENP1 kin conf – confirmation of human SENP1 SUMO protease inhibitors, kinetic; shares compounds with SENP1 FRET inh; recombinant SENP1, CyPet-SUMO1-YPet FRET kinetic cleavage; inhibition, % at 10 µM; 26% of 520 active; AID 651690; in the data active = inhibition mostly above about 32%, no sharp cut-off; inactive = mostly below about 29%
Numbers stand for hits. This is a sample that favours compounds with a hit; in the whole collection about 2.5% have one here.

For Cc1ccc2c(c1)C(=C(C#N)C#N)CCN2 the results were SENP8 block-2 inactive, SENP1 FRET inh 36, SENP1 conf 52 and SENP1 kin conf 33.
For C=CCNC(=O)c1cccc2c1C(=O)c1ccc(N3CCOCC3)cc1S2(=O)=O the results were SENP8 block-1 inactive, SENP6 block inactive, SENP7 block inactive, SENP8 block-2 inactive, SENP1 FRET inh 80, SENP1 conf 61 and SENP1 kin conf 45.
`N=c1oc2ccc([N+](=O)[O-])cc2cc1C(=O)NCc1ccccc1` gave SENP8 block-1 inactive, SENP6 block inactive, SENP7 block inactive, SENP8 block-2 inactive, SENP1 FRET inh 57.0, SENP1 conf 60.1 and SENP1 kin conf inactive.
`O=S(=O)(Nc1nc2ccccc2[nH]1)c1ccc(Cl)cc1` gave SENP8 block-1 inactive, SENP6 block inactive, SENP7 block inactive, SENP8 block-2 inactive and SENP1 FRET inh inactive.
Screening Cn1c(=O)oc2cc(S(=O)(=O)Nc3cccc4c3CCCC4)ccc21 returned SENP8 block-1 inactive, SENP6 block inactive, SENP7 block inactive, SENP8 block-2 inactive, SENP1 FRET inh 33, SENP1 conf inactive and SENP1 kin conf inactive.
Screening CC1(C)CC(=O)C=C(c2ccc(-c3ccc4[nH]ccc4c3)cc2)C1=O returned SENP8 block-2 inactive, SENP1 FRET inh 29, SENP1 conf inactive and SENP1 kin conf inactive.
`C=CCc1c(C)nc(-c2ccccc2)nc1Nc1ccccc1O` gave SENP8 block-1 inactive, SENP6 block inactive, SENP7 block inactive, SENP8 block-2 inactive, SENP1 FRET inh 46.6, SENP1 conf inactive and SENP1 kin conf inactive.
For O=C(C[n+]1cc(Br)cc2ccccc21)c1ccc(Cl)cc1 the results were SENP8 block-1 inactive, SENP6 block inactive, SENP7 block inactive, SENP8 block-2 inactive, SENP1 FRET inh 44, SENP1 conf inactive and SENP1 kin conf inactive.
For C/C(=N\OCc1ccc(C#N)cc1)c1ccc(S(=O)(=O)N(C)C)cc1 the results were SENP8 block-1 inactive, SENP6 block inactive, SENP7 block inactive, SENP8 block-2 inactive and SENP1 FRET inh inactive.
Screening C=CCc1c(C)nc(-c2ccccc2)nc1N/N=C/c1ccccc1 returned SENP8 block-1 inactive, SENP6 block inactive, SENP7 block inactive, SENP8 block-2 inactive and SENP1 FRET inh inactive.
Screening CCOC(=O)CSc1nc2cc(C)ccc2cc1C#N returned SENP8 block-1 inactive, SENP6 block inactive, SENP7 block inactive, SENP8 block-2 inactive, SENP1 FRET inh 55, SENP1 conf inactive and SENP1 kin conf inactive.
For Cc1cc(C(=O)NNc2ccc(C(C)C)cc2)n(C(C)(C)C)n1 the results were SENP8 block-1 inactive, SENP6 block inactive, SENP7 block inactive, SENP8 block-2 inactive and SENP1 FRET inh inactive.
COc1ccc(N2CCN(C(=O)c3ccc4c(c3)NC(=O)C(CSCc3ccccc3F)N4)CC2)cc1 (centres undefined) was read as SENP8 block-2 inactive, SENP1 FRET inh 33, SENP1 conf inactive and SENP1 kin conf inactive.
`CC(C)Cc1nnc(NC(=O)c2ccc(N3CCCC3=O)cc2)s1` gave SENP8 block-1 inactive, SENP6 block inactive, SENP7 block inactive, SENP8 block-2 inactive and SENP1 FRET inh inactive.
Cc1ccc(N/C=C/C(=O)c2ccc(C)cc2)cc1 was read as SENP8 block-1 inactive, SENP6 block inactive, SENP7 block inactive, SENP8 block-2 inactive and SENP1 FRET inh inactive.
For O=C(O)c1ccccc1C(=O)c1cccs1 the results were SENP8 block-1 inactive, SENP6 block inactive, SENP7 block inactive, SENP8 block-2 inactive and SENP1 FRET inh inactive.
`O=c1c2ccccc2nc(/C=C/c2c[nH]c3ccccc23)n1CCO` gave SENP8 block-1 inactive, SENP6 block inactive, SENP7 block inactive, SENP8 block-2 inactive and SENP1 FRET inh inactive.
`O=C(NCCCN1CCOCC1)C(c1ccccc1)c1ccccc1` gave SENP8 block-1 inactive, SENP6 block inactive, SENP7 block inactive, SENP8 block-2 inactive and SENP1 FRET inh inactive.
For NC(=S)c1cc2cc(Br)ccc2oc1=O the results were SENP8 block-1 inactive, SENP6 block inactive, SENP7 block inactive, SENP8 block-2 inactive, SENP1 FRET inh 45.3, SENP1 conf 66.9 and SENP1 kin conf 50.8.
Screening O=CN1Cc2[nH]c3ccccc3c2N(c2ccc(Cl)cc2)C1=O returned SENP8 block-1 inactive, SENP6 block inactive, SENP7 block inactive, SENP8 block-2 inactive, SENP1 FRET inh 31.5, SENP1 conf inactive and SENP1 kin conf inactive.
For Cn1c(/C(C#N)=C(\O)c2ccc([N+](=O)[O-])s2)nc2ccccc21 the results were SENP8 block-1 inactive, SENP6 block inactive, SENP7 block inactive, SENP8 block-2 inactive, SENP1 FRET inh 46.5, SENP1 conf inactive and SENP1 kin conf inactive.
Screening COc1cccc(-c2nc(-c3ccc(NC(=O)c4ccncc4)cc3)no2)c1 returned SENP8 block-1 inactive, SENP6 block inactive, SENP7 block inactive, SENP8 block-2 inactive and SENP1 FRET inh inactive.
`N#CC1=C(N2CCCCC2)c2cc3c(n2C1=O)CCCC3` gave SENP8 block-1 inactive, SENP6 block inactive, SENP7 block inactive, SENP8 block-2 inactive, SENP1 FRET inh 51.1, SENP1 conf inactive and SENP1 kin conf inactive.
For CCn1cc(C(=O)O)c(=O)c2cc(F)c(N/N=C/c3ccccc3[N+](=O)[O-])cc21 the results were SENP8 block-1 inactive, SENP6 block inactive, SENP7 block inactive, SENP8 block-2 inactive, SENP1 FRET inh 34, SENP1 conf inactive and SENP1 kin conf inactive.
CC(C)(C)OC(=O)N1C(=O)[C@](OC(=O)c2ccccc2)(c2ccc(F)cc2)c2ccccc21 was read as SENP8 block-2 inactive and SENP1 FRET inh inactive.
Screening COc1cc(/C=C2\SC(=S)N(CC(=O)O)C2=O)ccc1OC(=O)c1ccco1 returned SENP8 block-1 inactive, SENP6 block inactive, SENP7 block inactive, SENP8 block-2 inactive, SENP1 FRET inh 39, SENP1 conf 83 and SENP1 kin conf 63.
O=C(C[n+]1cccc2ccccc21)c1ccc(Br)cc1 was read as SENP8 block-1 inactive, SENP6 block inactive, SENP7 block inactive, SENP8 block-2 inactive, SENP1 FRET inh 57.2, SENP1 conf inactive and SENP1 kin conf inactive.
Cc1nc2cc(NCc3ccc(Cl)cc3)ccc2n1C was read as SENP8 block-1 inactive, SENP6 block inactive, SENP7 block inactive, SENP8 block-2 inactive, SENP1 FRET inh 31.2, SENP1 conf inactive and SENP1 kin conf inactive.
COc1ccc(/C=N/N2C(=O)CSC2=S)cc1Br was read as SENP8 block-1 inactive, SENP6 block inactive, SENP7 block inactive, SENP8 block-2 inactive, SENP1 FRET inh 40, SENP1 conf 46 and SENP1 kin conf 31.
`COc1ccc(NC(=O)CCC(=O)c2ccc(-c3ccccc3)cc2)cc1` gave SENP8 block-1 inactive, SENP6 block inactive, SENP7 block inactive, SENP8 block-2 inactive, SENP1 FRET inh 40.5, SENP1 conf inactive and SENP1 kin conf inactive.

Bioassay records deposited in PubChem BioAssay by Sanford-Burnham Center for Chemical Genomics.
